Assay results taken from ChEMBL document CHEMBL1287672, “Synthesis of new 4-aminoquinolines and quinoline-acridine hybrids as antimalarial agents” (2010).
Values after ≈ are worked out from the molar mass of the structure shown. Active and inactive are the calls of the source. The calls are words filed in the database; no cut-off is given here.

Assays:
Plasmodium yoelii [1] = experiment: Antimalarial activity against chloroquine-resistant Plasmodium yoelii infected in Swiss mice (Mus musculus) assessed as suppression of parasitaemia at 25 mg/kg, intraperitoneal for 4 days relative to control; type: functional
Outline: (§1)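 Swiss mice were infected on day 0 with 1 × 10^6 RBC parasitized by P. yoelii N-67. Five mice per group were dosed once daily on days 0–3 with a Tween 80 aqueous suspension, given ip in 0.2 mL or orally in 0.1 mL. Parasitemia was read from thin Giemsa smears on day 4. Suppression was calculated from group means as [(C − T)/C] × 100 against untreated controls.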

Plasmodium falciparum = experiment: Antimalarial activity against Plasmodium falciparum NF 54 assessed as inhibition of maturation into schizont stage after 36 to 40 hrs; type: functional
Outline: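 Synchronous ring-stage NF-54 parasites (5% D-sorbitol synchronization) in RPMI-1640 with 25 mM HEPES, 1% D-glucose, 0.23% sodium bicarbonate and 10% heat-inactivated human serum. Start at 1% parasitemia, 3% hematocrit. Compounds tested in duplicate wells, 37 °C, candle jar, 36–40 h. Giemsa-stained smears read by microscopy. MIC is the lowest tested concentration blocking full maturation to schizonts. Chloroquine reference.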

Plasmodium yoelii [2] = experiment: Antimalarial activity against chloroquine-resistant Plasmodium yoelii infected in Swiss mice (Mus musculus) assessed as suppression of parasitaemia at 100 mg/kg, peroral for 4 days relative to control; type: functional; conditions: route oral; outline: as §1
Plasmodium yoelii [3] = experiment: Antimalarial activity against chloroquine-resistant Plasmodium yoelii infected in Swiss mice (Mus musculus) assessed as mice (Mus musculus) survival at 50 mg/kg, intraperitoneal for 4 days relative to control; type: functional, organism-based; parameters: dose 50 mg/kg
Outline: (§2)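 Swiss mice were inoculated with 1 × 10^6 P. yoelii N-67 parasitized RBC on day 0. Groups of five were dosed once daily on days 0–3 with compound as an aqueous suspension with a few drops of Tween 80. Intraperitoneal doses were given in 0.2 mL and oral doses in 0.1 mL. The read-out was the number of mice alive on day 28.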

Plasmodium yoelii [4] = experiment: Antimalarial activity against chloroquine-resistant Plasmodium yoelii infected in Swiss mice (Mus musculus) assessed as mice (Mus musculus) survival at 25 mg/kg, intraperitoneal for 4 days relative to control; type: functional, organism-based; parameters: dose 25 mg/kg; outline: as §2
Plasmodium yoelii [5] = experiment: Antimalarial activity against chloroquine-resistant Plasmodium yoelii infected in Swiss mice (Mus musculus) assessed as suppression of parasitaemia at 50 mg/kg, intraperitoneal for 4 days relative to control; type: functional; outline: as §1
Plasmodium yoelii [6] = experiment: Antimalarial activity against chloroquine-resistant Plasmodium yoelii infected in Swiss mice (Mus musculus) assessed as mice (Mus musculus) survival at 100 mg/kg, peroral for 4 days relative to control; type: functional, organism-based; parameters: dose 100 mg/kg; outline: as §2

| Compound | MIC (Plasmodium falciparum) [µg/mL] | also measured |
| --- | --- | --- |
| Clc1ccc2c(NCCCN3CCN(c4ccccn4)CC3)ccnc2c1 | 0.125 (≈ 0.327 µM) | Activity (Plasmodium yoelii [1]): 100%; Activity (Plasmodium yoelii [2]): 100%; Activity (Plasmodium yoelii [3]): Active; Activity (Plasmodium yoelii [4]): Active; Activity (Plasmodium yoelii [5]): 100%; Activity (Plasmodium yoelii [6]): Active |
| Clc1ccc2c(NCCCN3CCc4ccccc4C3)ccnc2c1 | 0.031 (≈ 0.0881 µM) | Activity (Plasmodium yoelii [3]): inactive; Activity (Plasmodium yoelii [5]): 100% |
| Cc1ccc([N+](=O)[O-])c(N2CCN(CCCNc3ccnc4cc(Cl)ccc34)CC2)c1 | 10 (≈ 22.7 µM) | – |
| Cc1ccc([N+](=O)[O-])c(N2CCN(CCNc3ccnc4cc(Cl)ccc34)CC2)c1 | 10 (≈ 23.5 µM) | – |
| COc1ccc2nc3cc(Cl)ccc3c(NCCCN3CCN(c4ccnc5cc(Cl)ccc45)CC3)c2c1 | 1 (≈ 1.83 µM) | – |
| COc1ccc2nc3cc(Cl)ccc3c(Nc3cccc(Nc4ccnc5cc(Cl)ccc45)c3)c2c1 | 0.25 (≈ 0.489 µM) | Activity (Plasmodium yoelii [3]): inactive; Activity (Plasmodium yoelii [5]): 100% |
| COc1ccc2nc3cc(Cl)ccc3c(NCCN3CCN(c4ccnc5cc(Cl)ccc45)CC3)c2c1 | 1 (≈ 1.88 µM) | – |
| O=[N+]([O-])c1cccnc1N1CCN(CCCNc2ccnc3cc(Cl)ccc23)CC1 | 10 (≈ 23.4 µM) | – |
| O=[N+]([O-])c1ccccc1N1CCN(CCNc2ccnc3cc(Cl)ccc23)CC1 | 10 (≈ 24.3 µM) | – |
| O=[N+]([O-])c1cccnc1N1CCN(CCNc2ccnc3cc(Cl)ccc23)CC1 | 10 (≈ 24.2 µM) | – |
| COc1ccc2nc3cc(Cl)ccc3c(Nc3ccc(Nc4ccnc5cc(Cl)ccc45)cc3)c2c1 | 0.5 (≈ 0.978 µM) | – |
| N#CC1(c2ccccc2)CCN(CCNc2ccnc3cc(Cl)ccc23)CC1 | 10 (≈ 25.6 µM) | – |
| N#CC1(c2ccccc2)CCN(CCCNc2ccnc3cc(Cl)ccc23)CC1 | 2 (≈ 4.94 µM) | – |
| Clc1ccc2c(NCCN3CCN(c4ccccn4)CC3)ccnc2c1 | 10 (≈ 27.2 µM) | – |
| Clc1ccc2c(NCCN3CCc4ccccc4C3)ccnc2c1 | 2 (≈ 5.92 µM) | – |
| CCN(CC)CCCC(C)Nc1ccnc2cc(Cl)ccc12 (configuration not stated) [CHLOROQUINE] | 0.125 (≈ 0.391 µM) | – |
| O=[N+]([O-])c1ccccc1N1CCN(CCCNc2ccnc3cc(Cl)ccc23)CC1 | 10 (≈ 23.5 µM) | – |
